INS-1E GSIS act: primary screen for activators of insulin secretion dependent on glucose, INS-1E cells, GLuc reporter luminescence | 370,000 compounds, 0.61% hits | INS-1E GLuc reporter insulin secretion, 2-3 h | activation, % at 16.6 µM;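 active = lowest replicate activation of at least 40%, so every replicate reaches that level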;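 note: 0% = median of neutral control wells and 100% = median of IBMX positive control wells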
GSK3 alpha inh: inhibitors of human GSK-3 alpha kinase; 320,000 compounds, 0.1% hits; inhibition, % at 10 µM; P49840; ADP-Glo luminescence, 60 min;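 active = more than half of replicates show inhibition above 20%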;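 note: GST-tagged GSK-3 alpha with peptide substrate and 25 µM ATP; 0% = DMSO neutral wells and 100% = GW8510 positive control wells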
CDK5 p35 inh: CDK5/p35 (human) kinase inhibition | Q00535+Q15078 | Recombinant CDK5/p35, ADP-Glo luminescence, 60 min | inhibition, % at 10 µM | 330,000 compounds, 0.01% hits | AID 488839;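 active = highest replicate inhibition of at least 50% and at least 75% of replicates reaching 50%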;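 note: plate controls were DMSO neutral control for no effect and GW8510 at 10 µM for full effect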
STK33 inh: inhibitors of human STK33 kinase. Q9BYT3. purified STK33, MBP phosphorylation, ADP-Glo luminescence. inhibition, % at 10 µM. 320,000 compounds, 0.073% hits. AID 2661;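 active = inhibition at or above 25%, using the most active replicate where run in duplicate; inactive = inhibition below 25%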
GSK3B inh: inhibitors of human GSK3beta kinase | GST-GSK3beta kinase, ADP-Glo luminescence, 60 min; active compounds read low | activity score (negative = inhibition), % at 10 µM | 300,000 compounds, 0.038% hits | AID 2097;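 active = more than half of replicate wells score below -50%, meaning over 50% inhibition versus plate controls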;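 note: 0% = median DMSO wells and -100% = median GW8510 positive control wells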
Target sequence (P49841 whole entry, looked up): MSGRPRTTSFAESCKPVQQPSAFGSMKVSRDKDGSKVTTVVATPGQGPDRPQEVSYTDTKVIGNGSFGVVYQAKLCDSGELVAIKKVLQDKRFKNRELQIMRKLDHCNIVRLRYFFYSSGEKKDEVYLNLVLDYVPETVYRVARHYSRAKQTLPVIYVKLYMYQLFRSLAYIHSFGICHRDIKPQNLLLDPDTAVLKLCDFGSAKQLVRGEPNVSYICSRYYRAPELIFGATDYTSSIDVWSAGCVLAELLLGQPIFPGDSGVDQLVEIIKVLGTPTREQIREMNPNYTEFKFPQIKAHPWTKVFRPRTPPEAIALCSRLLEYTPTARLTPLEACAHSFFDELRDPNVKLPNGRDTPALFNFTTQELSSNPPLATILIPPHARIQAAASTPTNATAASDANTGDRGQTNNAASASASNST
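Assay system: GST-tagged human GSK3beta kinase, cell-free; Input: 1.6 ng GSK3beta; Medium: Tris/MgCl2 kinase buffer; Timing: 60 min enzyme reaction, room temperature; Signal: ADP-Glo luminescence quantifying ADP generated by kinase; Evaluation: score relative to plate controls; Benchmarks: DMSO neutral wells and GW8510 at 20 µM as positive.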
HIV Env fusion: blocks HIV Env-driven cell-cell fusion; HeLa-JRFL Env/CEM21 cell fusion, luciferase; inhibition, % at 12.3 µM; 360,000 compounds, 1.1% hits;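 active = mean replicate inhibition score of at least 50 and every replicate individually at or above 50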;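 note: 0% = plate neutral controls and 100% = maraviroc near 300 nM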
An asterisk follows results filed as active; [ ] = remark or other dose. Hits are enriched below; roughly 1.4% of the tested compounds scored in any of these assays.

Screening C[C@@H]1CCCCO[C@H](CN(C)C(=O)CCC(F)(F)F)[C@H](C)CN([C@@H](C)CO)C(=O)c2cc(NS(=O)(=O)c3cccs3)ccc2O1 returned INS-1E GSIS act -8.8 and HIV Env fusion 19.5[16.7 µM].
`CC(=O)c1c(O)cc2c3c1OC(C)(C)C1CCC(C)(CC31)O2` (configuration not stated) gave INS-1E GSIS act 5.1 and HIV Env fusion 68.9*.
CN(Cc1ccc(F)cc1)C(=O)c1cc(COc2ccc(-n3cncn3)cc2)on1 was read as INS-1E GSIS act -40.7, GSK3 alpha inh -0.8, CDK5 p35 inh -1.8, STK33 inh -0.2, GSK3B inh 1.5 and HIV Env fusion 62.5*.
Screening O=C(COC(=O)c1cc(S(=O)(=O)N2CCOCC2)ccc1Cl)Nc1ccc(Cl)cn1 returned INS-1E GSIS act -30.9 and HIV Env fusion 6.9.
`CC(c1ccco1)N(C(=O)C12CC3CC(CC(C3)C1)C2)c1ccccn1` (configuration not stated) gave GSK3 alpha inh -2.6, CDK5 p35 inh 1.8, STK33 inh -0.1 and GSK3B inh 2.8.
COc1ccc(CCNC(=O)CN2c3cccc4cccc(c34)S2(=O)=O)cc1OC was read as INS-1E GSIS act 98.2*, GSK3 alpha inh 0.4, CDK5 p35 inh 0.8, STK33 inh 1.0, GSK3B inh -1.9 and HIV Env fusion -5.9.
`C[C@H](CO)N1C[C@H](C)[C@H](CN(C)C(=O)C2CC2)OCc2ccccc2-c2c(n(C)c3ccccc23)C1=O` gave INS-1E GSIS act -0.9 and HIV Env fusion 60.4*[16.7 µM].
Screening Cc1ccc(C)c(-n2cc(CNCCCn3cccn3)c(-c3ccccc3)n2)c1 returned INS-1E GSIS act -11.7, GSK3 alpha inh -2.5, CDK5 p35 inh -1.3, STK33 inh 0.1, GSK3B inh 4.0 and HIV Env fusion 69.4*.
C[C@@H]1CN([C@@H](C)CO)C(=O)c2cc(NC(=O)c3ccncc3)ccc2O[C@@H](C)CCCCO[C@H]1CN(C)Cc1ccc2c(c1)OCO2 was read as INS-1E GSIS act 7.6 and HIV Env fusion 7.5[16.7 µM].
For O=C(COC(=O)c1cccnc1Cl)Nc1cc(S(=O)(=O)N2CCCCCC2)ccc1Cl the results were INS-1E GSIS act 41.8*, CDK5 p35 inh 1.4 and HIV Env fusion 19.3.
CNC[C@H]1Oc2c(NC(=O)NC(C)C)cccc2C(=O)N([C@H](C)CO)C[C@@H]1C was read as INS-1E GSIS act 6.8 and HIV Env fusion 15.5[16.7 µM].
`C[C@@H]1CCCCO[C@@H](CN(C)Cc2ccc(C(F)(F)F)cc2)[C@H](C)CN([C@H](C)CO)C(=O)c2cc(NC(=O)Nc3ccc4c(c3)OCO4)ccc2O1` gave INS-1E GSIS act -12.8 and HIV Env fusion 65.0*[16.7 µM].
For COc1ccc(N2CC(O)=C(c3nc(-c4ccc(Cl)cc4)cs3)C2=N)cc1 the results were INS-1E GSIS act -10.7, GSK3 alpha inh -0.6, CDK5 p35 inh -3.0, GSK3B inh -2.1 and HIV Env fusion 6.0.
Screening [N-]=[N+]=Nc1ccccc1C[C@]1(C(=O)N2CCCCC2)N=C(c2ccc(OCCCO)cc2)O[C@H]1c1ccccc1 returned HIV Env fusion 32.5[16.7 µM].
Screening C[C@@H]1CN([C@H](C)CO)C(=O)c2cc(-c3ccccc3)cnc2O[C@@H]1CN(C)CC1CC1 returned INS-1E GSIS act 13.7 and HIV Env fusion -2.8[16.7 µM].
O=C(c1ccc(Cl)c(S(=O)(=O)N2CCCCCC2)c1)N1CCCCC1 was read as INS-1E GSIS act -10.2, GSK3 alpha inh -1.5, CDK5 p35 inh -0.9, STK33 inh 3.5, GSK3B inh -1.7 and HIV Env fusion -3.2.
Cc1c(Cl)cccc1NC(=S)NNc1ncc(C(F)(F)F)cc1Cl was read as GSK3 alpha inh 0.9, CDK5 p35 inh 0.3, STK33 inh -0.7, GSK3B inh -4.4 and HIV Env fusion 67.5*.
Screening C=CCn1c(SCC(=O)NNC(=O)Nc2ccc(C)cc2)nnc1-c1ccccc1 returned INS-1E GSIS act -5.9, GSK3 alpha inh 0.3, CDK5 p35 inh -1.4, STK33 inh 0.0, GSK3B inh 2.2 and HIV Env fusion 1.7.
COc1ccc(OC)c(CN2C(=O)c3ccccc3C2c2nnnn2-c2c(C)cccc2C)c1 (configuration not stated) was read as INS-1E GSIS act -28.5 and HIV Env fusion 67.9*.
Screening CCOc1cc(/C=N/N=C(N)N)ccc1OCc1ccc(Cl)cc1 returned GSK3 alpha inh 2.0, CDK5 p35 inh 0.3, STK33 inh 0.6, GSK3B inh -25.5 and HIV Env fusion -1.8.
`Cc1noc(C)c1NC(=O)Nc1ccc2c(c1)C(=O)N([C@H](C)CO)C[C@@H](C)[C@H](CN(C)Cc1ccc(Cl)c(Cl)c1)OCCCC[C@H](C)O2` gave INS-1E GSIS act -11.4 and HIV Env fusion 14.2[16.7 µM].
Screening COCCCn1c(=S)[nH]c2sc3c(c2c1=O)CCCC3 returned INS-1E GSIS act -1.3, GSK3 alpha inh 0.1, CDK5 p35 inh -3.8, STK33 inh -0.7, GSK3B inh -1.4 and HIV Env fusion -9.2.
Screening OCCCn1c(CCNc2nc(-c3ccc(F)cc3)cs2)nc2cc(C(F)(F)F)ccc21 returned INS-1E GSIS act -31.2, GSK3 alpha inh -3.6, CDK5 p35 inh 0.9, STK33 inh 0.1, GSK3B inh 0.6 and HIV Env fusion 71.5*.
For CC(C)C[C@H]1COCn2nncc2CC[C@@H](Cc2ccccc2)C(=O)N1 the results were INS-1E GSIS act -2.4 and HIV Env fusion 65.6*[16.7 µM].
Screening COc1nc(-c2ccccc2)ccc1-c1noc(-c2cccnc2)n1 returned INS-1E GSIS act 70.6*, GSK3 alpha inh -1.5, CDK5 p35 inh 0.4, STK33 inh -1.3, GSK3B inh -2.7 and HIV Env fusion -29.0.
CCN(c1ccccc1)S(=O)(=O)c1cc(OC)ccc1OC was read as INS-1E GSIS act 30.2, GSK3 alpha inh -3.3, CDK5 p35 inh 1.4, STK33 inh -1.6, GSK3B inh -1.0 and HIV Env fusion -38.4.
For O=C(c1ccc(Cl)cc1)N1CCCCC(Sc2nnc(-c3ccc4c(c3)OCO4)o2)C1=O (configuration not stated) the results were GSK3 alpha inh -2.2, CDK5 p35 inh 1.4, STK33 inh -0.4, GSK3B inh -0.5 and HIV Env fusion 59.9*.
Screening C[C@H]1CN([C@@H](C)CO)C(=O)c2cccc(NC(=O)c3nc4ccccc4s3)c2O[C@@H]1CN(C)Cc1ccc(C(=O)Nc2ccccc2N)cc1 returned INS-1E GSIS act 8.6.
